Source: PubChem BioAssay
Results filed as inconclusive are left out.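 The calls were made as follows, unless noted: active = cell viability at or below a set limit in both duplicate runs, the limit being the all-compound median minus 4 SD (cut at about 23% in these data, passing the limit was not always enough); inconclusive = no clear call, values can overlap the other calls; inactive = the rest.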

Legend:
[1] = OD615 S. cerevisiae growth inhibition, permissive medium, pilot counter-assay, permissive growth control for S. cerevisiae lifespan shortening project (AID 705;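 active = growth inhibition above 25% in both replicates, a cutoff set 3 SD above the mean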); details: OD615, 24 h, at 10 µM, stronger effect = higher value
Outline: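 Test system: Saccharomyces cerevisiae strain carrying genetically modified DeaD replicative-lifespan system; buffer or medium: SC raffinose/galactose permissive medium; dosing: one dose 10 µM, DMSO 0.25% final; times: 24 h exposure, 30 °C; measured by: OD at 615 nm; read-out basis: growth inhibition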

[2] = Restrictive medium S. cerevisiae growth inhibition, OD615, pilot screen of yeast lifespan reduction project, restrictive growth control (AID 706;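 active = growth inhibition above a set limit, 3 SD over mean compound inhibition, in both replicates, cut at about 43% in these data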;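 also: modified DeaD lifespan yeast strain shifted to restrictive glucose medium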); details: OD615, 48 h, at 10 µM, stronger effect = higher value
Outline: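 material = engineered S. cerevisiae DeaD strain | buffer or medium = glucose-based CSMM-D restrictive medium | dosing = one concentration, 10 µM final, 0.25% DMSO | schedule = 4 h pre-growth plus 48 h compound exposure, 30 °C | detection = OD615 absorbance reading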

[3] = viability gain of MRP-1-high H69AR cells under doxorubicin, pilot screen, MRP-1 activator project, CellTiter-Glo, duplicate (AID 807;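 active = viability increase at or above a cutoff of the median across tested compounds plus 3 SD, cut at about 8.5% in these data, passing the limit was not always enough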;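 also: compound pretreatment 18-22 h then 72 h combined with doxorubicin; 0% = doxorubicin alone and 100% = vehicle without doxorubicin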); details: H69AR viability with doxorubicin, CellTiter-Glo luminescence; at 10 µM; stronger effect = higher value
[4] = growth suppression of beta-catenin knockout HCT116, pilot screen, human colon tumor cells (AID 823); details: CellTiter-Glo, 60 h, at 10 µM, stronger effect = lower value;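 also: 0% = wells killed by 20 µM Hyamine and 100% = untreated DMSO cell wells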
[5] = growth suppression of PTEN-deleted HCT116, pilot screen, cell-based, HCT116 clonal line, CellTiter-Glo (AID 824;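 active = viability at or below 27.92% in each of two runs, the all-compound median minus 4 SD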;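 also: 0% = 20 µM Hyamine control and 100% = vehicle cell control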); details: 60 h, at 10 µM, stronger effect = lower value
[6] = inhibitors of the yeast RAM network, pilot screen, dse1pr::URA3 reporter, 5-FOA selection (AID 869;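 active = inhibition over a set limit, the all-compound mean plus 3 SD, in both replicate runs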;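 also: 0% = DMSO wells with no growth and 100% = 10 µM 1-NA-PP1 with full growth; RAM network block rescues cells from 5-FOA so hits raise OD615 growth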); details: S. cerevisiae dse1pr::URA3 5-FOA growth, OD615, 2 d; at 10 µM; stronger effect = higher value; strain carries analog-sensitive mutant Cbk1 kinase
[7] = RAM signaling pathway blockade in yeast – S. cerevisiae, Pdr1DBD-CYC8 efflux-inhibited sensitized strain, primary screen (AID 1298;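 active = RAM network inhibition above 8.4% in each of two replicates, 3 SD over the compound average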;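 also: 0% = DMSO untreated cells without growth and 100% = 10 µM 1-NA-PP1 full growth; higher means more yeast growth rescued from 5-FOA killing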); details: S. cerevisiae cbk1-as DSE1-URA3 strain, 5-FOA growth OD615, 2 d; at 50 µM; stronger effect = higher value

CCCCOC(=O)CSc1nnc(N)s1
inactive: growth inhibition [1] -4.92% | growth inhibition [2] -1.45% | viability increase [3] -0.86% | viability [4] 105% | viability [5] 96.5% | inhibition [6] 0.205% | RAM network inhibition [7] 6.89%

CCOC(=O)c1cc2c(=O)n3ccccc3nc2n(CCCOC)c1=NC(=O)c1cccnc1
inactive: growth inhibition [1] -0.71% | growth inhibition [2] -4.29% | viability increase [3] -4.22% | viability [4] 112% | viability [5] 93.7% | inhibition [6] 0.775% | RAM network inhibition [7] 3.03%

COc1cccc2cc3c(=O)n(-c4ccccc4)nc-3oc12
inactive: growth inhibition [1] -29.6% | growth inhibition [2] -20.8% | viability increase [3] -7.1% | viability [4] 97.2% | viability [5] 92.1% | inhibition [6] 2.73% | RAM network inhibition [7] 3.19%

C=CCn1c(CSc2nc3ccccc3s2)nnc1SCC(=O)NCc1ccco1
inactive: growth inhibition [1] 1.06% | growth inhibition [2] 30.4% | viability increase [3] -3.87% | viability [4] 96.6% | viability [5] 90.4% | inhibition [6] 0.105% | RAM network inhibition [7] 2.19%

CN1CCc2c(c3ccccc3n2Cc2ccccc2)C1
inactive: growth inhibition [1] -5.23% | growth inhibition [2] -8.68% | viability increase [3] -5.7% | viability [4] 57.9% | viability [5] 63.9% | inhibition [6] 1.27% | RAM network inhibition [7] 5.12%

COc1ccc(CN(C)C2CCCCC2)cc1
inactive: growth inhibition [1] -16.4% | growth inhibition [2] -4.68% | viability increase [3] 0.58% | viability [4] 95.9% | viability [5] 99% | inhibition [6] 1.12% | RAM network inhibition [7] 4.95%

CCOc1ccc(N(CC(=O)NCc2ccc(F)cc2)S(=O)(=O)c2c(C)noc2C)cc1
inactive: growth inhibition [1] -15.6% | growth inhibition [2] -8.36% | viability increase [3] -1.36% | viability [4] 99.3% | viability [5] 92.8% | inhibition [6] 2.25% | RAM network inhibition [7] 2.84%

COc1ccc(COC(=O)C2=C(C)NC(=O)NC2c2ccc(O)c(OC)c2)cc1 (configuration not stated)
inactive: growth inhibition [1] -12% | growth inhibition [2] -17.8% | viability increase [3] 3.03% | viability [4] 93.1% | viability [5] 89.2% | inhibition [6] 0.34% | RAM network inhibition [7] 1.52%

CCn1cc(C2N3CC4(C)CN2CC(C)(C3)C4=O)c2ccccc21 (configuration not stated)
inactive: growth inhibition [1] -13.9% | growth inhibition [2] -16.4% | viability increase [3] -0.78% | viability [4] 97.3% | viability [5] 100% | inhibition [6] 1.94% | RAM network inhibition [7] 0.48%

Clc1ccccc1CSc1nnc(-c2cccnc2)n1Cc1ccco1
inactive: growth inhibition [1] 2.38% | growth inhibition [2] 23.5% | viability increase [3] -4.89% | viability [4] 90.4% | viability [5] 91% | inhibition [6] 1.38% | RAM network inhibition [7] 4.7%

CCC(=O)N1c2ccccc2-c2nnc(SC)nc2OC1c1ccc(N(C)C)cc1 (configuration not stated)
inactive: growth inhibition [1] -3.95% | growth inhibition [2] 4.3% | viability increase [3] -6.55% | viability [4] 93.8% | viability [5] 91.5% | inhibition [6] 3.08% | RAM network inhibition [7] 1.82%

Cc1oc2c(c1C(=O)NC(Cc1c[nH]c3ccccc13)C(=O)O)CCCC2 (configuration not stated)
inactive: growth inhibition [1] -8.56% | growth inhibition [2] -5.62% | viability increase [3] -3.61% | viability [4] 100% | viability [5] 97.6% | inhibition [6] 1.37% | RAM network inhibition [7] 0.1%

CC(=O)N1CCN(c2ccc(NCc3ccc(C)s3)cc2)CC1
inactive: growth inhibition [1] -5.79% | growth inhibition [2] 8.29% | viability increase [3] -2.32% | viability [4] 99% | viability [5] 95% | inhibition [6] 1.92% | RAM network inhibition [7] 7.94%

CCOc1ccc(C2c3c(oc4ccccc4c3=O)C(=O)N2c2ccc(C)cn2)cc1OC (configuration not stated)
inactive: growth inhibition [1] -7.41% | growth inhibition [2] 2.13% | viability increase [3] -4.09% | viability [4] 81.4% | viability [5] 83.7% | inhibition [6] 1.88% | RAM network inhibition [7] 4.03%

COc1ccc2c(c1)CC(C1(O)C(=O)N(C)c3ccccc31)C2=O (configuration not stated)
inactive: growth inhibition [1] 2.02% | growth inhibition [2] -8.81% | viability increase [3] -3.79% | viability [4] 94% | viability [5] 93.3% | inhibition [6] 0.845% | RAM network inhibition [7] 2.96%

COc1cc(C2C3=C(CC(C)(C)CC3=O)N(C)C(=O)N2C)cc(OC)c1OC (configuration not stated)
inactive: growth inhibition [1] -7.27% | growth inhibition [2] -16.8% | viability increase [3] -0.06% | viability [4] 104% | viability [5] 103% | inhibition [6] 0.385% | RAM network inhibition [7] -0.15%

O=C(O)C1CCCN1S(=O)(=O)c1ccc(Cl)c(Cl)c1 (configuration not stated)
inactive: growth inhibition [1] -5.33% | growth inhibition [2] -3.77% | viability increase [3] -1.74% | viability [4] 98.6% | viability [5] 106% | inhibition [6] -0.11% | RAM network inhibition [7] 1.89%

O=c1c2ccccc2nc(SCc2nnc(-c3ccccc3)o2)n1-c1ccccc1
inactive: growth inhibition [1] -13.1% | growth inhibition [2] -8.7% | viability increase [3] -3.18% | viability [4] 75.4% | viability [5] 84.6% | inhibition [6] 1.96% | RAM network inhibition [7] 5.69%

COc1ccc(C(=O)Nc2c(N)nc(SCC(=O)N3CCCCCC3)[nH]c2=O)cc1OC
inactive: growth inhibition [1] -2.35% | growth inhibition [2] -3.33% | viability increase [3] -0.26% | viability [4] 96.8% | viability [5] 102% | inhibition [6] 1.97% | RAM network inhibition [7] 5.94%

COc1ccc(OC)c(C(C)NC(=O)c2ccco2)c1 (configuration not stated)
inactive: growth inhibition [1] -6.2% | growth inhibition [2] 2.66% | viability increase [3] -5.99% | viability [4] 40.8% | viability [5] 35.4% | inhibition [6] 0.005% | RAM network inhibition [7] 0.72%

COc1cccc(NC=C2C(=O)OC(C)(C)OC2=O)c1
inactive: growth inhibition [1] -11% | growth inhibition [2] -2.86% | viability increase [3] -1.97% | viability [4] 98.7% | viability [5] 106% | inhibition [6] 0.94% | RAM network inhibition [7] 2.55%

COc1ccc(NC(=O)CSc2nnc(Cn3c(=O)sc4ccccc43)n2C)cc1OC
inactive: growth inhibition [1] -10.7% | growth inhibition [2] -14.9% | viability increase [3] -2.38% | viability [4] 86.5% | viability [5] 92.2% | inhibition [6] 1.91% | RAM network inhibition [7] 4.34%

CCOC(=O)c1c(-c2ccc(C)o2)csc1N
inactive: growth inhibition [1] 4.88% | growth inhibition [2] 0.615% | viability increase [3] -2.73% | viability [4] 97% | viability [5] 93.8% | inhibition [6] 1.57% | RAM network inhibition [7] 4.1%

Cc1cc(C)n(-c2nc3ccccc3nc2N2CCOCC2)n1
inactive: growth inhibition [1] -12.6% | growth inhibition [2] 7.74% | viability increase [3] -1.22% | viability [4] 98% | viability [5] 98.3% | inhibition [6] 2.33% | RAM network inhibition [7] 2.25%

COC(=O)CSC1=C(C#N)C(c2ccccc2F)CC(=O)N1 (configuration not stated)
inactive: growth inhibition [1] -9.32% | growth inhibition [2] -6.92% | viability increase [3] -2.29% | viability [4] 92.6% | viability [5] 94.1% | inhibition [6] 1.32% | RAM network inhibition [7] 0.84%

CCN1CCN(CCNC(=O)CS(=O)(=O)Cc2nc(-c3ccc(C)cc3)oc2C)CC1
inactive: growth inhibition [1] -13.7% | growth inhibition [2] -28.7% | viability increase [3] 0.44% | viability [4] 87.2% | viability [5] 93.7% | inhibition [6] 0.22% | RAM network inhibition [7] 3.16%

Cc1cc(Cl)ccc1N=Cc1c(O)n(C)c(=O)n(C)c1=O
inactive: growth inhibition [1] 1.62% | growth inhibition [2] 1.2% | viability increase [3] 2.36% | viability [4] 106% | viability [5] 105% | inhibition [6] 0.11% | RAM network inhibition [7] -1.25%

COc1ccc(-n2c(Cc3cccn3C)nnc2SCC(=O)N2CCOCC2)cc1
inactive: growth inhibition [1] 3.14% | growth inhibition [2] 10.2% | viability increase [3] -1.11% | viability [4] 103% | viability [5] 96% | inhibition [6] 1.11% | RAM network inhibition [7] 0.98%

Cc1cc(C)c2c(n1)SCC(=O)N2CC(=O)NCCC1=CCCCC1
inactive: growth inhibition [1] -0.205% | growth inhibition [2] 4.58% | viability increase [3] -0.04% | viability [4] 103% | viability [5] 92.9% | inhibition [6] 0.52% | RAM network inhibition [7] 2.59%

Cc1c(C(=O)NCc2ccc3c(c2)OCO3)oc2ccccc12
inactive: growth inhibition [1] 1.35% | growth inhibition [2] 16% | viability increase [3] -0.04% | viability [4] 108% | viability [5] 98.9% | inhibition [6] -0.54% | RAM network inhibition [7] 5.64%

COc1ccc(-c2nc(CSCC(=O)N3CCN(C4CCCCC4)CC3)c(C)o2)cc1OC
inactive: growth inhibition [1] -5.55% | growth inhibition [2] 7.03% | viability increase [3] -1.54% | viability [4] 87.8% | viability [5] 96.3% | inhibition [6] 1.04% | RAM network inhibition [7] 2.38%

COc1nc(Nc2ccc3c(c2)OCO3)nc(OC)n1
inactive: growth inhibition [1] -22% | growth inhibition [2] -10.4% | viability increase [3] -2.8% | viability [4] 102% | viability [5] 93.6% | inhibition [6] 3.51% | RAM network inhibition [7] 4.7%

Cc1sc2ncnc(NCc3ccco3)c2c1C
inactive: growth inhibition [1] 4.72% | growth inhibition [2] 6.04% | viability increase [3] -6.03% | viability [4] 55.6% | viability [5] 62.3% | inhibition [6] 1.61% | RAM network inhibition [7] 6.13%

O=C(CCc1nc2ccccc2[nH]1)NCc1ccc2c(c1)OCO2
inactive: growth inhibition [1] -8.32% | growth inhibition [2] -4.06% | viability increase [3] -2.13% | viability [4] 97.8% | viability [5] 91.7% | inhibition [6] 2.1% | RAM network inhibition [7] 1.84%

CC(C)=CC1C(C(=O)Nc2ccc(Br)cn2)C1(C)C (configuration not stated)
inactive: growth inhibition [1] -14.6% | growth inhibition [2] -19.1% | viability increase [3] -0.01% | viability [4] 60.7% | viability [5] 63.2% | inhibition [6] 3.15% | RAM network inhibition [7] 4.66%

COc1ccc(Cl)cc1N(CC(=O)N1CCN(Cc2ccccc2)CC1)S(C)(=O)=O
inactive: growth inhibition [1] -5.27% | growth inhibition [2] -11.1% | viability increase [3] -0.51% | viability [4] 95.9% | viability [5] 92.8% | inhibition [6] 1.38% | RAM network inhibition [7] 0.41%
